Measured values from ChEMBL document CHEMBL1146451, “Spirostanol and furostanol glycosides from the fresh tubers of Polianthes tuberosa” (J Nat Prod, 2004).
≈ marks a conversion by molar mass, not a printed value.

Test system: HeLa
Experiment: Cytotoxicity against human HeLa cells after 72 hrs by MTT assay
Format: functional, cell-based
In short: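 HeLa cells seeded at 2 × 10^4 cells/mL in RPMI 1640, preincubated 12 h at 37 °C in 5% CO2/air. Samples added in DMSO to final 25, 20, 15, 10, 5, 2.5, 1.25, 0.80 µg/mL; DMSO alone in control wells.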

SMILES	IC50 [µg/mL]
C[C@@H]1CC[C@@]2(OC1)O[C@H]1C[C@H]3[C@@H]4CC[C@H]5C[C@@H](O[C@@H]6O[C@H](CO)[C@H](O[C@@H]7O[C@H](CO)[C@@H](O)[C@H](O)[C@H]7O[C@@H]7O[C@H](CO)[C@@H](O)[C@H](O)[C@H]7O)[C@H](O)[C@H]6O)CC[C@]5(C)[C@H]4CC(=O)[C@]3(C)[C@H]1[C@@H]2C	8.61 (≈ 9.39 µM)
C[C@@H]1CC[C@@]2(OC1)O[C@H]1C[C@H]3[C@@H]4C[C@H](O)[C@H]5C[C@@H](O[C@@H]6O[C@H](CO)[C@H](O[C@@H]7O[C@H](CO)[C@@H](O)[C@H](O[C@@H]8OC[C@@H](O)[C@H](O)[C@H]8O)[C@H]7O[C@@H]7O[C@H](CO)[C@@H](O)[C@H](O[C@@H]8OC[C@@H](O)[C@H](O)[C@H]8O)[C@H]7O)[C@H](O)[C@H]6O)CC[C@]5(C)[C@H]4CC[C@]3(C)[C@H]1[C@@H]2C	7.5 (≈ 6.34 µM)
C[C@H](CC[C@@]1(O)O[C@H]2C[C@H]3[C@@H]4CC[C@H]5C[C@@H](O[C@@H]6O[C@H](CO)[C@H](O[C@@H]7O[C@H](CO)[C@@H](O)[C@H](O[C@@H]8OC[C@@H](O)[C@H](O)[C@H]8O)[C@H]7O[C@@H]7O[C@H](CO)[C@@H](O)[C@H](O)[C@H]7O)[C@H](O)[C@H]6O)CC[C@]5(C)[C@H]4CC[C@]3(C)[C@H]2[C@@H]1C)CO[C@@H]1O[C@H](CO)[C@@H](O)[C@H](O)[C@H]1O	18.8 (≈ 15.5 µM)
C[C@@H]1CC[C@@]2(OC1)O[C@H]1C[C@H]3[C@@H]4CC[C@H]5C[C@@H](O[C@@H]6O[C@H](CO)[C@H](O[C@@H]7O[C@H](CO)[C@@H](O)[C@H](O[C@@H]8OC[C@@H](O)[C@H](O)[C@H]8O)[C@H]7O[C@@H]7O[C@H](CO)[C@@H](O)[C@H](O[C@@H]8OC[C@@H](O)[C@H](O)[C@H]8O)[C@H]7O)[C@H](O)[C@H]6O)CC[C@]5(C)[C@H]4CC[C@]3(C)[C@H]1[C@@H]2C	7.2 (≈ 6.17 µM)
C[C@@H]1CC[C@@]2(OC1)O[C@H]1C[C@H]3[C@@H]4CC[C@H]5C[C@@H](O[C@@H]6O[C@H](CO)[C@H](O[C@@H]7O[C@H](CO)[C@@H](O)[C@H](O[C@@H]8OC[C@@H](O)[C@H](O)[C@H]8O)[C@H]7O[C@@H]7O[C@H](CO)[C@@H](O)[C@H](O[C@@H]8OC[C@@H](O)[C@H](O)[C@H]8O)[C@H]7O)[C@H](O)[C@H]6O)CC[C@]5(C)[C@H]4CC(=O)[C@]3(C)[C@H]1[C@@H]2C	4.02 (≈ 3.4 µM)
C[C@@H]1CC[C@@]2(OC1)O[C@H]1C[C@H]3[C@@H]4CC[C@H]5C[C@@H](O[C@@H]6O[C@H](CO)[C@H](O[C@@H]7O[C@H](CO)[C@@H](O)[C@H](O[C@@H]8OC[C@@H](O)[C@H](O)[C@H]8O)[C@H]7O[C@@H]7O[C@H](CO)[C@@H](O)[C@H](O)[C@H]7O)[C@H](O)[C@H]6O)CC[C@]5(C)[C@H]4CC(=O)[C@]3(C)[C@H]1[C@@H]2C	8.17 (≈ 7.79 µM)
C[C@@H]1CC[C@@]2(OC1)O[C@H]1C[C@H]3[C@@H]4CC[C@H]5C[C@@H](O[C@@H]6O[C@H](CO)[C@H](O[C@@H]7O[C@H](CO)[C@@H](O)[C@H](O[C@@H]8O[C@H](CO)[C@@H](O)[C@H](O)[C@H]8O)[C@H]7O[C@@H]7O[C@H](CO)[C@@H](O)[C@H](O[C@@H]8OC[C@@H](O)[C@H](O)[C@H]8O)[C@H]7O)[C@H](O)[C@H]6O)CC[C@]5(C)[C@H]4CC(=O)[C@]3(C)[C@H]1[C@@H]2C [AGAMENOSIDE F]	5.1 (≈ 4.21 µM)
C[C@@H]1CC[C@@]2(OC1)O[C@H]1C[C@H]3[C@@H]4CC[C@H]5C[C@@H](O[C@@H]6O[C@H](CO)[C@H](O[C@@H]7O[C@H](CO)[C@@H](O)[C@H](O[C@@H]8O[C@H](CO)[C@@H](O)[C@H](O)[C@H]8O)[C@H]7O[C@@H]7O[C@H](CO)[C@@H](O)[C@H](O[C@@H]8OC[C@@H](O)[C@H](O)[C@H]8O)[C@H]7O)[C@H](O)[C@H]6O)CC[C@]5(C)[C@H]4CC[C@]3(C)[C@H]1[C@@H]2C [POLIANTHOSIDE B]	> 20
C[C@@H]1CC[C@@]2(OC1)O[C@H]1C[C@H]3[C@@H]4CC[C@H]5C[C@@H](O[C@@H]6O[C@H](CO)[C@H](O[C@@H]7O[C@H](CO)[C@@H](O)[C@H](O[C@@H]8O[C@H](CO)[C@@H](O)[C@H](O)[C@H]8O)[C@H]7O[C@@H]7O[C@H](CO)[C@@H](O)[C@H](O[C@@H]8O[C@H](CO)[C@@H](O)[C@H](O)[C@H]8O)[C@H]7O)[C@H](O)[C@H]6O)CC[C@]5(C)[C@H]4CC[C@]3(C)[C@H]1[C@@H]2C [POLIANTHOSIDE C]	> 20
C[C@H](CC[C@@]1(O)O[C@H]2C[C@H]3[C@@H]4CC[C@H]5C[C@@H](O[C@@H]6O[C@H](CO)[C@H](O[C@@H]7O[C@H](CO)[C@@H](O)[C@H](O[C@@H]8OC[C@@H](O)[C@H](O)[C@H]8O)[C@H]7O[C@@H]7O[C@H](CO)[C@@H](O)[C@H](O)[C@H]7O)[C@H](O)[C@H]6O)CC[C@]5(C)[C@H]4CC(=O)[C@]3(C)[C@H]2[C@@H]1C)CO[C@@H]1O[C@H](CO)[C@@H](O)[C@H](O)[C@H]1O [POLIANTHOSIDE D]	7.86 (≈ 6.39 µM)
C[C@H](CC[C@@]1(O)O[C@H]2C[C@H]3[C@@H]4CC[C@H]5C[C@@H](O[C@@H]6O[C@H](CO)[C@H](O[C@@H]7O[C@H](CO)[C@@H](O)[C@H](O[C@@H]8OC[C@@H](O)[C@H](O)[C@H]8O)[C@H]7O[C@@H]7O[C@H](CO)[C@@H](O)[C@H](O[C@@H]8OC[C@@H](O)[C@H](O)[C@H]8O)[C@H]7O)[C@H](O)[C@H]6O)CC[C@]5(C)[C@H]4CC(=O)[C@]3(C)[C@H]2[C@@H]1C)CO[C@@H]1O[C@H](CO)[C@@H](O)[C@H](O)[C@H]1O [POLIANTHOSIDE E]	5.21 (≈ 3.83 µM)
C[C@H](CC[C@@]1(O)O[C@H]2C[C@H]3[C@@H]4CC[C@H]5C[C@@H](O[C@@H]6O[C@H](CO)[C@H](O[C@@H]7O[C@H](CO)[C@@H](O)[C@H](O[C@@H]8OC[C@@H](O)[C@H](O)[C@H]8O)[C@H]7O[C@@H]7O[C@H](CO)[C@@H](O)[C@H](O[C@@H]8OC[C@@H](O)[C@H](O)[C@H]8O)[C@H]7O)[C@H](O)[C@H]6O)CC[C@]5(C)[C@H]4CC[C@]3(C)[C@H]2[C@@H]1C)CO[C@@H]1O[C@H](CO)[C@@H](O)[C@H](O)[C@H]1O [POLIANTHOSIDE F]	20 (≈ 14.8 µM)
C[C@H](CC[C@@]1(O)O[C@H]2C[C@H]3[C@@H]4CC[C@H]5C[C@@H](O[C@@H]6O[C@H](CO)[C@H](O[C@@H]7O[C@H](CO)[C@@H](O)[C@H](O[C@@H]8O[C@H](CO)[C@@H](O)[C@H](O)[C@H]8O)[C@H]7O[C@@H]7O[C@H](CO)[C@@H](O)[C@H](O[C@@H]8OC[C@@H](O)[C@H](O)[C@H]8O)[C@H]7O)[C@H](O)[C@H]6O)CC[C@]5(C)[C@H]4CC[C@]3(C)[C@H]2[C@@H]1C)CO[C@@H]1O[C@H](CO)[C@@H](O)[C@H](O)[C@H]1O [POLIANTHOSIDE G]	5.36 (≈ 3.89 µM)
